ChEMBL document CHEMBL5512639, “Insights from structure-activity relationships and the binding mode of peptidic α-ketoamide inhibitors of the malaria drug target subtilisin-like SUB1” (Eur J Med Chem, 2024)
Activity calls are given as the source filed them. No cut-off for these calls is given here. Numbered stars: 1 amine (or outer) side, 2 acyl side, 3 side chain; on linkers, the order of the positions; unused ones are H or OH. Square brackets hold non-standard residues; d marks the D form. Peptide text beside a SMILES is read from it. * marks the point of attachment. Abu(4,4,4-F3) = N[C@@H](CC(F)(F)F)C(=O)O; Gly(cPent) = N[C@H](C(=O)O)C1CCCC1; X1 = C[C@H](N[*:1])C(=O)C(=O)[*:2]; NMeL = CN[C@@H](CC(C)C)C(=O)O; hSer = N[C@@H](CCO)C(=O)O; Abu = CC[C@H](N)C(=O)O; Dap = NC[C@H](N)C(=O)O; Sar = CNCC(=O)O; OAll = C=CCO*

Legend:
[1] = Inhibition of full length recombinant Plasmodium vivax SUB1 expressed in Drosophila S2 cells using Dabsyl-KLVGADDV-SLA-EDANS as substrate measured every 2 mins for 1 hr by FRET assay
[2] = tested on: Plasmodium falciparum; experiment: Antiparasitic activity against Plasmodium falciparum infected in human Erythrocyte assessed as inhibition of merozoite egress from human Erythrocyte at 100 uM measured for 8 hrs by flow cytometry analysis relative to control; assay type: functional
In short: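 P. falciparum cultured in human RBCs, RPMI 1640 with 25 mM HEPES, 2.5% Albumax II, 100 μM hypoxanthine, 37 °C, 5% O2/5% CO2. Sorbitol-synchronized, plasmion-enriched late schizonts at 2% hematocrit, 1% parasitemia exposed to compound for 8 h. Fixed in glutaraldehyde, permeabilized, RNase-treated, stained with YOYO-1. Ring parasitemia by flow cytometry (100,000 events) vs DMSO. Triplicate; IC50 from 16 concentrations, 180 to 0.8 μM.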

C=CCOC(=O)CC[C@H](NC(=O)[C@H](CC(=O)O)NC(=O)C(=O)[C@H](CNC(C)=O)NC(=O)[C@H](C)NC(=O)[C@@H](NC(=O)[C@@H](NC(C)=O)C1CCCC1)[C@@H](C)O)C(N)=O
IC50 [1]: 2.39 µM
inhibition [2]: inactive

C=CCOC(=O)CC[C@H](NC(=O)[C@H](CC(=O)O)NC(=O)C(=O)[C@H](CNC(C)=O)NC(=O)[C@H](C)NC(=O)[C@@H](NC(=O)[C@@H](NC(C)=O)[C@@H](C)CC)[C@@H](C)O)C(N)=O
IC50 [1]: 23.1 µM

C=CCOC(=O)CC[C@H](NC(=O)[C@H](CC(=O)O)NC(=O)C(=O)[C@H](C)NC(=O)[C@@H](C)NC(=O)[C@@H](NC(=O)[C@@H](NC(C)=O)C1CCCC1)[C@@H](C)O)C(N)=O
inhibition [2]: inactive

C=CCOC(=O)CC[C@H](NC(=O)[C@H](CC(=O)O)NC(=O)C(=O)[C@H](C)NC(=O)[C@H](C)NC(=O)[C@H](CCCCN)NC(=O)[C@@H](NC(C)=O)[C@@H](C)CC)C(N)=O (Ac-IKA[X1]DE(OAll)-NH2)
IC50 [1]: 0.14 µM
inhibition at 100 µM [2]: 9%

CC[C@H](C)[C@H](NC(C)=O)C(=O)N[C@H](C(=O)N[C@@H](C)C(=O)N[C@@H](C)C(=O)C(=O)N[C@@H](CC(=O)O)C(N)=O)[C@@H](C)O (Ac-ITA[X1]D-NH2)
IC50 [1]: 0.17 µM
inhibition at 100 µM [2]: 3%

C=CCOC(=O)CC[C@H](NC(=O)[C@H](CCC(=O)O)NC(=O)C(=O)[C@H](C)NC(=O)[C@H](C)NC(=O)[C@@H](NC(=O)[C@@H](NC(C)=O)[C@@H](C)CC)[C@@H](C)O)C(N)=O (Ac-ITA[X1]EE(OAll)-NH2)
IC50 [1]: 2.9 µM

C=CCOC(=O)CC[C@H](NC(=O)[C@H](CC(N)=O)NC(=O)C(=O)[C@H](C)NC(=O)[C@H](C)NC(=O)[C@@H](NC(=O)[C@@H](NC(C)=O)[C@@H](C)CC)[C@@H](C)O)C(N)=O (Ac-ITA[X1]NE(OAll)-NH2)
IC50 [1]: 5.23 µM
inhibition at 100 µM [2]: 31%

C=CCOC(=O)CC[C@H](NC(=O)[C@H](CO)NC(=O)C(=O)[C@H](C)NC(=O)[C@H](C)NC(=O)[C@@H](NC(=O)[C@@H](NC(C)=O)[C@@H](C)CC)[C@@H](C)O)C(N)=O (Ac-ITA[X1]SE(OAll)-NH2)
IC50 [1]: 41.8 µM

C=CCOC(=O)CC[C@H](NC(=O)[C@H](CCO)NC(=O)C(=O)[C@H](C)NC(=O)[C@H](C)NC(=O)[C@@H](NC(=O)[C@@H](NC(C)=O)[C@@H](C)CC)[C@@H](C)O)C(N)=O (Ac-ITA[X1][hSer]E(OAll)-NH2)
IC50 [1]: 38.8 µM

C=CCOC(=O)CC[C@H](NC(=O)[C@H](CC(=O)O)NC(=O)C(=O)[C@H](C)NC(=O)CNC(=O)[C@@H](NC(=O)[C@@H](NC(C)=O)[C@@H](C)CC)[C@@H](C)O)C(N)=O (Ac-ITG[X1]DE(OAll)-NH2)
IC50 [1]: 1.28 µM

C=CCOC(=O)CC[C@H](NC(=O)[C@H](CC(=O)O)NC(=O)C(=O)[C@H](C)NC(=O)[C@H](CC(F)(F)F)NC(=O)[C@@H](NC(=O)[C@@H](NC(C)=O)[C@@H](C)CC)[C@@H](C)O)C(N)=O (Ac-IT[Abu(4,4,4-F3)][X1]DE(OAll)-NH2)
IC50 [1]: 3.6 µM

C=CCOC(=O)CC[C@H](NC(=O)[C@H](CC(=O)O)NC(=O)C(=O)[C@H](C)NC(=O)[C@H](CC)NC(=O)[C@@H](NC(=O)[C@@H](NC(C)=O)[C@@H](C)CC)[C@@H](C)O)C(N)=O (Ac-IT[Abu][X1]DE(OAll)-NH2)
IC50 [1]: 0.35 µM

C=CCOC(=O)CC[C@H](NC(=O)[C@H](CC(=O)O)NC(=O)C(=O)[C@H](C)NC(=O)[C@H](CN)NC(=O)[C@@H](NC(=O)[C@@H](NC(C)=O)[C@@H](C)CC)[C@@H](C)O)C(N)=O (Ac-IT[Dap][X1]DE(OAll)-NH2)
IC50 [1]: 13.2 µM

C=CCOC(=O)CC[C@H](NC(=O)[C@H](CC(=O)O)NC(=O)C(=O)[C@H](C)NC(=O)CN(C)C(=O)[C@@H](NC(=O)[C@@H](NC(C)=O)C1CCCC1)[C@@H](C)O)C(N)=O (Ac-[Gly(cPent)]T[Sar][X1]DE(OAll)-NH2)
IC50 [1]: 4.7 µM

C=CCOC(=O)CC[C@H](NC(=O)[C@H](CC(=O)O)NC(=O)C(=O)[C@H](C)NC(=O)[C@H](C)NC(=O)[C@H](CC(C)C)N(C)C(=O)[C@@H](NC(C)=O)C1CCCC1)C(N)=O (Ac-[Gly(cPent)][NMeL]A[X1]DE(OAll)-NH2)
IC50 [1]: 13.2 µM
